Calls of active or inactive are those of the source. No cut-off for these calls is given here.
Assays:
Epidermophyton floccosum [1] = test: Antifungal activity against Epidermophyton floccosum (Hartz) Langeron and Milochevitch CBS 358.93 assessed as growth inhibition at 20 ug/ml measured on day 7 by sabouraud dextrose agar diffusion method relative to control; assay type: functional; conditions: (Hartz) Langeron and Milochevitch CBS 358.93, 168 h, read-out: GI
Method in brief: (§1)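 Dermatophyte strains kept on Sabouraud dextrose agar slants. Mycelium disks (10 mm) from a stationary-phase culture grown at 26 ± 1 °C on cellophane over SDA to log phase, then moved onto SDA containing compound added from DMSO stock at 45 °C (final DMSO 0.1%; DMSO-only controls). Colony diameter measured daily for 7 days. % inhibition = (dex − dex')/dex × 100. Three replicates per concentration; mean of three independent experiments.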

Trichophyton rubrum [2] = test: Antifungal activity against Trichophyton rubrum (Castellani) Sabouraud IHME 4321 assessed as growth inhibition at 20 ug/ml measured on day 7 by sabouraud dextrose agar diffusion method relative to control; assay type: functional; conditions: (Castellani) Sabouraud IHME 4321, 168 h, read-out: GI; method in brief: as §1
Trichophyton tonsurans [3] = test: Antifungal activity against Trichophyton tonsurans Malmsten CBS 483.76 assessed as growth inhibition at 20 ug/ml measured on day 7 by sabouraud dextrose agar diffusion method relative to control; assay type: functional; conditions: Malmsten CBS 483.76, 168 h, read-out: GI; method in brief: as §1
Trichophyton violaceum [4] = test: Antifungal activity against Trichophyton violaceum Malmsten CBS 459.61 assessed as growth inhibition at 20 ug/ml measured on day 7 by sabouraud dextrose agar diffusion method relative to control; assay type: functional; conditions: Malmsten CBS 459.61, 168 h, read-out: GI; method in brief: as §1
[5] = tested on: Trichophyton mentagrophytes; test: Antifungal activity against Trichophyton mentagrophytes (Robin) Blanchard CBS 160.66 assessed as growth inhibition at 20 ug/ml measured on day 7 by sabouraud dextrose agar diffusion method relative to control; assay type: functional; conditions: (Robin) Blanchard CBS 160.66, 168 h, read-out: GI; method in brief: as §1
Nannizzia gypsea [6] = test: Antifungal activity against Microsporum gypseum (Bodin) Guiart and Grigorakis IHME 3999 assessed as growth inhibition at 20 ug/ml measured on day 7 by sabouraud dextrose agar diffusion method relative to control; assay type: functional; method in brief: as §1
Paraphyton cookei [7] = test: Antifungal activity against Nannizzia cajetani Ajello CBS 495.70 assessed as growth inhibition at 20 ug/ml measured on day 7 by sabouraud dextrose agar diffusion method relative to control; assay type: functional; conditions: Ajello CBS 495.70, 168 h, read-out: GI; method in brief: as §1
[8] = Antifungal activity against Microsporum canis Bodin CBS 4727 assessed as growth inhibition at 20 ug/ml measured on day 7 by sabouraud dextrose agar diffusion method relative to control; assay type: functional; method in brief: as §1
Nannizzia gypsea [9] = test: Antifungal activity against Nannizzia gypsea (Bodin) Guiart et Grigoraki CBS 286.63 assessed as growth inhibition at 20 ug/ml measured on day 7 by sabouraud dextrose agar diffusion method relative to control; assay type: functional; method in brief: as §1
Epidermophyton floccosum [10] = test: Antifungal activity against Epidermophyton floccosum (Hartz) Langeron and Milochevitch CBS 358.93 assessed as growth inhibition at 100 ug/ml measured on day 7 by sabouraud dextrose agar diffusion method relative to control; assay type: functional; conditions: (Hartz) Langeron and Milochevitch CBS 358.93, 168 h, read-out: GI; method in brief: as §1
Trichophyton rubrum [11] = test: Antifungal activity against Trichophyton rubrum (Castellani) Sabouraud IHME 4321 assessed as growth inhibition at 100 ug/ml measured on day 7 by sabouraud dextrose agar diffusion method relative to control; assay type: functional; conditions: (Castellani) Sabouraud IHME 4321, 168 h, read-out: GI; method in brief: as §1
Trichophyton tonsurans [12] = test: Antifungal activity against Trichophyton tonsurans Malmsten CBS 483.76 assessed as growth inhibition at 100 ug/ml measured on day 7 by sabouraud dextrose agar diffusion method relative to control; assay type: functional; conditions: Malmsten CBS 483.76, 168 h, read-out: GI; method in brief: as §1
Trichophyton violaceum [13] = test: Antifungal activity against Trichophyton violaceum Malmsten CBS 459.61 assessed as growth inhibition at 100 ug/ml measured on day 7 by sabouraud dextrose agar diffusion method relative to control; assay type: functional; conditions: Malmsten CBS 459.61, 168 h, read-out: GI; method in brief: as §1
[14] = tested on: Trichophyton mentagrophytes; test: Antifungal activity against Trichophyton mentagrophytes (Robin) Blanchard CBS 160.66 assessed as growth inhibition at 100 ug/ml measured on day 7 by sabouraud dextrose agar diffusion method relative to control; assay type: functional; conditions: (Robin) Blanchard CBS 160.66, 168 h, read-out: GI; method in brief: as §1
Nannizzia gypsea [15] = test: Antifungal activity against Microsporum gypseum (Bodin) Guiart and Grigorakis IHME 3999 assessed as growth inhibition at 100 ug/ml measured on day 7 by sabouraud dextrose agar diffusion method relative to control; assay type: functional; conditions: (Bodin) Guiart and Grigorakis IHME 3999, 168 h, read-out: GI; method in brief: as §1
Paraphyton cookei [16] = test: Antifungal activity against Nannizzia cajetani Ajello CBS 495.70 assessed as growth inhibition at 100 ug/ml measured on day 7 by sabouraud dextrose agar diffusion method relative to control; assay type: functional; conditions: Ajello CBS 495.70, 168 h, read-out: GI; method in brief: as §1
[17] = Antifungal activity against Microsporum canis Bodin CBS 4727 assessed as growth inhibition at 100 ug/ml measured on day 7 by sabouraud dextrose agar diffusion method relative to control; assay type: functional; method in brief: as §1
Nannizzia gypsea [18] = test: Antifungal activity against Nannizzia gypsea (Bodin) Guiart et Grigoraki CBS 286.63 assessed as growth inhibition at 100 ug/ml measured on day 7 by sabouraud dextrose agar diffusion method relative to control; assay type: functional; method in brief: as §1
[19] = target: Nuclear factor NF-kappa-B complex (Homo sapiens) (UniProt Q00653+P19838+Q04206); test: Inhibition of NF-kappaB (unknown origin)/32P-labeled oligonucleotide interaction at 0.1 to 10 mM after 20 mins by electrophoretic mobility shift assay; assay type: protein-complex assay
Chain of Nuclear factor NF-kappa-B complex (Homo sapiens) (P19838 whole entry, looked up): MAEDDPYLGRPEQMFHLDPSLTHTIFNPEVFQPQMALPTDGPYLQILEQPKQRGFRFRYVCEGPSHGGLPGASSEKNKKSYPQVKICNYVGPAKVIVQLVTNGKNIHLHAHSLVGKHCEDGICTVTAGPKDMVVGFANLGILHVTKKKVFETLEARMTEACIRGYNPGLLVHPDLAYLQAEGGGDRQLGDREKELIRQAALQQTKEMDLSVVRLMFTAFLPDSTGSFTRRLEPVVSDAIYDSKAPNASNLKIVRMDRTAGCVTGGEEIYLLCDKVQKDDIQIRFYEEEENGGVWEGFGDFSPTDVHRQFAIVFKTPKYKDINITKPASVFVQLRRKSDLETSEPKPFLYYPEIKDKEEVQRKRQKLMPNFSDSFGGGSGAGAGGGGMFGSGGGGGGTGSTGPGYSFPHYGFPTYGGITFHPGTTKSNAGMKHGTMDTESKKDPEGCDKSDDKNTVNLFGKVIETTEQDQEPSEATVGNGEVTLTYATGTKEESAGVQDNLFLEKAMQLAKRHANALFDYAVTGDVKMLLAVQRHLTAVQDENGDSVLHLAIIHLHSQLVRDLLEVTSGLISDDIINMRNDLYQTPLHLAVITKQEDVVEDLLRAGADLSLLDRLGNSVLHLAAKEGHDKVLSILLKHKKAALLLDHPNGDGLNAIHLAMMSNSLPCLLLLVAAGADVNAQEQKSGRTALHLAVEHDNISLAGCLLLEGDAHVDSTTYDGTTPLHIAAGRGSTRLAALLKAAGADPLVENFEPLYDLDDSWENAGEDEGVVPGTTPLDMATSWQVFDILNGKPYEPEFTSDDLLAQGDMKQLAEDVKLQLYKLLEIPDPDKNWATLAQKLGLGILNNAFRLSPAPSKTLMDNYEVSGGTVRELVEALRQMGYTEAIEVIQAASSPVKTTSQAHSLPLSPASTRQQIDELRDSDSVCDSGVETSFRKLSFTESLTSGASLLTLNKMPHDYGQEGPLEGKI
Chain of Nuclear factor NF-kappa-B complex (Homo sapiens) (Q00653 whole entry, looked up): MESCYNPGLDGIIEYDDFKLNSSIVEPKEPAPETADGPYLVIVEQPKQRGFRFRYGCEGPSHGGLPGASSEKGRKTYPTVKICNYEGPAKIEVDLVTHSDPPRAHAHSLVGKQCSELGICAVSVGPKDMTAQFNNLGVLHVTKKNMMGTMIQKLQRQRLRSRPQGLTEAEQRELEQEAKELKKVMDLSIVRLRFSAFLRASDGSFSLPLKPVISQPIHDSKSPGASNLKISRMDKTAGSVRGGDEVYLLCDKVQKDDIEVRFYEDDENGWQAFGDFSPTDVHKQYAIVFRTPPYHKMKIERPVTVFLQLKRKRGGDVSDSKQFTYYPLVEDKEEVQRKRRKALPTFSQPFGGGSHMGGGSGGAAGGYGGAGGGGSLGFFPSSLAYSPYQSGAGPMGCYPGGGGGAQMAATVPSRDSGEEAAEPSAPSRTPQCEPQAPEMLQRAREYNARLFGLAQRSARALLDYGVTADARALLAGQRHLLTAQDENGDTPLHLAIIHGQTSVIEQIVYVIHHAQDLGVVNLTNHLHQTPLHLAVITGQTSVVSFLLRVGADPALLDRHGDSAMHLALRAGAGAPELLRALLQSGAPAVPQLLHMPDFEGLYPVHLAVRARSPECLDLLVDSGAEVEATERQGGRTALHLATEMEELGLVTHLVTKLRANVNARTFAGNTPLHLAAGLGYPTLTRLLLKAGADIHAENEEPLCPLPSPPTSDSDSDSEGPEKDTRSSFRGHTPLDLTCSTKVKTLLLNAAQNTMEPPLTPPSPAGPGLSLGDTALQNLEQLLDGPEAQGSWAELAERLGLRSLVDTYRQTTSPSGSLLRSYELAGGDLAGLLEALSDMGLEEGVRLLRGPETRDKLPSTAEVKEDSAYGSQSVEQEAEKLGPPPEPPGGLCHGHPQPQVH
Chain of Nuclear factor NF-kappa-B complex (Homo sapiens) (Q04206 whole entry, looked up): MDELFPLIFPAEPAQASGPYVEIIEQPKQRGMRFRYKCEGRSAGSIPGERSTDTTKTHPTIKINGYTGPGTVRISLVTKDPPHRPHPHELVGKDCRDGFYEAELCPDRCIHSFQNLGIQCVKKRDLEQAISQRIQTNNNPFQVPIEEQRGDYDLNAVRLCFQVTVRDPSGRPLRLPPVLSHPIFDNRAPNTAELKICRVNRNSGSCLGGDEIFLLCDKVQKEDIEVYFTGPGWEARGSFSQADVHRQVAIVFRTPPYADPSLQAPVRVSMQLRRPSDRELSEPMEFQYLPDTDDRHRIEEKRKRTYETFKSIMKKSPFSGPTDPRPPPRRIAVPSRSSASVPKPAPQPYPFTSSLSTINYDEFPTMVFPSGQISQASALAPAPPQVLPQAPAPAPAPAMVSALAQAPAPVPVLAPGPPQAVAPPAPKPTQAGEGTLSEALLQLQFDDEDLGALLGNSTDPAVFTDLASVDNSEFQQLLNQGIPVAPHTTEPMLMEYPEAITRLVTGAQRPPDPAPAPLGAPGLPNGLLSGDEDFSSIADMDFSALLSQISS
Method in brief: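 Probe was a double-stranded 32P-labelled oligonucleotide (0.25 ng) in buffer of 10% glycerol, 0.05% NP-40, 10 mM Tris-HCl pH 7.5, 50 mM NaCl, 0.5 mM DTT and 10 mM MgCl2. Compound and probe were bound for 20 min at room temperature, then recombinant NF-kappaB p50 was added for a further 20 min. Samples were run on 6% polyacrylamide in 0.25× TBE at 200 V.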

K562 [20] = test: Induction of apoptosis in human K562 cells assessed as live cells at 500 uM after 3 days by Annexin-V staining-based assay (reference value: 87.33%); assay type: functional
K562 [21] = test: Induction of apoptosis in human K562 cells assessed as live cells at 1000 uM after 3 days by Annexin-V staining-based assay (reference value: 87.33%); assay type: functional
K562 [22] = test: Induction of apoptosis in human K562 cells assessed as live cells at 5 uM after 3 days by Annexin-V staining-based assay (reference value: 87.33%); assay type: functional
K562 [23] = test: Induction of apoptosis in human K562 cells assessed as live cells at 10 uM after 3 days by Annexin-V staining-based assay (reference value: 87.33%); assay type: functional
K562 [24] = test: Induction of apoptosis in human K562 cells assessed as early apoptotic cells at 500 uM after 3 days by Annexin-V staining-based assay (reference value: 5.41%); assay type: functional
K562 [25] = test: Induction of apoptosis in human K562 cells assessed as early apoptotic cells at 1000 uM after 3 days by Annexin-V staining-based assay (reference value: 5.41%); assay type: functional
K562 [26] = test: Induction of apoptosis in human K562 cells assessed as early apoptotic cells at 5 uM after 3 days by Annexin-V staining-based assay (reference value: 5.41%); assay type: functional
K562 [27] = test: Induction of apoptosis in human K562 cells assessed as early apoptotic cells at 10 uM after 3 days by Annexin-V staining-based assay (reference value: 5.41%); assay type: functional
K562 [28] = test: Induction of apoptosis in human K562 cells assessed as late apoptotic cells at 500 uM after 3 days by Annexin-V staining-based assay (reference value: 5.96%); assay type: functional
K562 [29] = test: Induction of apoptosis in human K562 cells assessed as late apoptotic cells at 1000 uM after 3 days by Annexin-V staining-based assay (reference value: 5.96%); assay type: functional
K562 [30] = test: Induction of apoptosis in human K562 cells assessed as late apoptotic cells at 5 uM after 3 days by Annexin-V staining-based assay (reference value: 5.96%); assay type: functional
K562 [31] = test: Induction of apoptosis in human K562 cells assessed as late apoptotic cells at 10 uM after 3 days by Annexin-V staining-based assay (reference value: 5.96%); assay type: functional
K562 [32] = test: Induction of apoptosis in human K562 cells assessed as dead cells at 500 uM after 3 days by Annexin-V staining-based assay (reference value: 1.29%); assay type: functional
K562 [33] = test: Induction of apoptosis in human K562 cells assessed as dead cells at 1000 uM after 3 days by Annexin-V staining-based assay (reference value: 1.29%); assay type: functional
K562 [34] = test: Induction of apoptosis in human K562 cells assessed as dead cells at 5 uM after 3 days by Annexin-V staining-based assay (reference value: 1.29%); assay type: functional
K562 [35] = test: Induction of apoptosis in human K562 cells assessed as dead cells at 10 uM after 3 days by Annexin-V staining-based assay (reference value: 1.29%); assay type: functional
K562 [36] = test: Induction of apoptosis in human K562 cells assessed as apoptotic cells at 500 uM after 3 days by Annexin-V staining-based assay (reference value: 11.37%); assay type: functional
K562 [37] = test: Induction of apoptosis in human K562 cells assessed as apoptotic cells at 1000 uM after 3 days by Annexin-V staining-based assay (reference value: 11.37%); assay type: functional
K562 [38] = test: Induction of apoptosis in human K562 cells assessed as apoptotic cells at 5 uM after 3 days by Annexin-V staining-based assay (reference value: 11.37%); assay type: functional
K562 [39] = test: Induction of apoptosis in human K562 cells assessed as apoptotic cells at 10 uM after 3 days by Annexin-V staining-based assay (reference value: 11.37%); assay type: functional
[40] = Antioxidant activity assessed as superoxide anion radical scavenging by photochemiluminescence method relative to trolox; assay type: physicochemical
Method in brief: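 Superoxide was generated photochemically from luminol under UV light (351 nm). Lag time (water-soluble, ACW) or integrated light emission over 180 s (lipid-soluble, ACL) was compared with a Trolox standard curve. Samples were centrifuged 5 min at 16000 g and diluted 1:40 in water (ACW) or methanol (ACL). Triplicate determinations.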

[41] = Antioxidant activity assessed as inhibition of AAPH-induced peroxyl radical generation by oxygen radical absorbance capacity assay relative to trolox; assay type: physicochemical
Method in brief: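 Run at 37 °C and pH 7.4 with fluorescein (85 nM) as the probe and AAPH as the peroxyl radical source. Compounds were dissolved fresh in PBS. Fluorescence read at ex 485/em 538 nm every 5 min for up to 30 min after AAPH addition. Net area under the decay curve (blank minus sample) was calibrated against Trolox at 10–50 μM and given as Trolox equivalents.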

[42] = Antioxidant activity assessed as superoxide anion radical scavenging by photochemiluminescence method relative to trolox using formulation containing O/W; assay type: physicochemical
K562 [43] = test: Antiproliferative activity against human K562 cells assessed as cell number after 3 days by Coulter counter; conditions: K562, 72 h

Molecule C[C@@H]1O[C@@H](OC[C@H]2O[C@@H](Oc3c(-c4ccc(O)c(O)c4)oc4cc(O)cc(O)c4c3=O)[C@H](O)[C@@H](O)[C@@H]2O)[C@H](O)[C@H](O)[C@H]1O [RUTIN] has an inhibition of growth at 20 µg/mL (Epidermophyton floccosum [1]) of 1.9%, an inhibition of growth at 20 µg/mL (Trichophyton rubrum [2]) of 6.1% and an inhibition of growth at 20 µg/mL (Trichophyton tonsurans [3]) of 0%. The inhibition of growth at 20 µg/mL (Trichophyton violaceum [4]) was 2.1%, the inhibition of growth at 20 µg/mL [5] was 0% and the “growth inhibition (GI)” value (Nannizzia gypsea [6]) was “inactive”. For the same molecule, the inhibition of growth at 20 µg/mL (Paraphyton cookei [7]) was 3.3%, the “growth inhibition (GI)” value [8] was “inactive” and the “growth inhibition (GI)” value (Nannizzia gypsea [9]) was “inactive”. The inhibition of growth at 100 µg/mL (Epidermophyton floccosum [10]) was 2.2%, the inhibition of growth at 100 µg/mL (Trichophyton rubrum [11]) was 9.9% and the inhibition of growth at 100 µg/mL (Trichophyton tonsurans [12]) was 2.8%. For the same molecule, the inhibition of growth at 100 µg/mL (Trichophyton violaceum [13]) was 4.2%, the inhibition of growth at 100 µg/mL [14] was 3.3% and the inhibition of growth at 100 µg/mL (Nannizzia gypsea [15]) was 4.1%. For the same molecule, the inhibition of growth at 100 µg/mL (Paraphyton cookei [16]) was 12.3%, the “growth inhibition (GI)” value [17] was “inactive” and the “growth inhibition (GI)” value (Nannizzia gypsea [18]) was “inactive”. The inhibition [19] was “Active”, the Activity (K562 [20]) was 88.15% and the Activity (K562 [21]) was 84.85%. For the same molecule, the Activity (K562 [22]) was “inactive”, the Activity (K562 [23]) was “inactive” and the Activity (K562 [24]) was 9.15%. The Activity (K562 [25]) was 8.6%, the Activity (K562 [26]) was “inactive” and the Activity (K562 [27]) was “inactive”. For the same molecule, the Activity (K562 [28]) was 4.05%, the Activity (K562 [29]) was 6.15% and the Activity (K562 [30]) was “inactive”. The Activity (K562 [31]) was “inactive”, the Activity (K562 [32]) was 0.65% and the Activity (K562 [33]) was 0.4%. For the same molecule, the Activity (K562 [34]) was “inactive”, the Activity (K562 [35]) was “inactive” and the Activity (K562 [36]) was 13.2%. The Activity (K562 [37]) was 14.75%, the Activity (K562 [38]) was “inactive” and the Activity (K562 [39]) was “inactive”. The Activity [40] was 1883.08 µmol/g, the Activity [41] was 10708.06 µmol/g and the Activity [42] was 5.04 µmol/g. The IC50 (K562 [43]) was 897 µM.
